Source: PubChem BioAssay AID504324 (Broad Institute, 2011)
“And” between values parts separate entries of the source, which are not always exact repeats. Identical values can stand only once. The source made the active and inactive calls.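 How the source made its calls: active means compounds lowering the signal whose fitted half-maximal concentration is at most ten times their top tested dose; inconclusive means flat curve with a 30 to 70% drop, or poor fit; inactive means rising signal, flat curve, or potency beyond limit.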

Key:
[1] = HRE-luciferase induction in zinc-containing medium – U2OS HRE-luc cells, dry powder, mechanism study for HIF pathway activator project, dose response (AID 504324); settings: U2OS HRE-luciferase reporter, zinc medium, luminescence; at 38 µM (top of the series)
How it was run: (§1)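 assay system = human osteosarcoma U2OS cells stably expressing 3×HRE-driven luciferase reporter | medium = phenol red-free DMEM with FBS and 50 µM zinc | compound = 8-point, 3-fold compound series | schedule = cells plated 24 h before dosing, compound exposure 24 h, 37 °C | measured by = luciferase luminescence, Steady-Glo reagent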

[2] = system: U2OS HRE-luciferase reporter, zinc medium, luminescence; assay: as above
How it was run: as §1

With `Cc1cccc(NC(=O)c2cc(-c3ccccc3)on2)n1` the activity change, negative = decrease [1] was 39.8% (inactive).

In the case of `c1ccc(-c2nnc(-c3ccccn3)nc2Nc2cnc3ccccc3n2)cc1`, the AC50 [2] is reported as 10.6 µM.

For `c1ccc(-c2nnc(-c3ccccn3)nc2NCC2CCCCC2)cc1`, the activity change, negative = decrease [1] was 8340% (inactive).

For `O=C(c1cc(-c2ccccc2)on1)N1CCc2cccnc21`, the activity change, negative = decrease [1] was 44% (inactive).

With `C=CCNc1nc(-c2ccccn2)nnc1-c1ccccc1` the activity change, negative = decrease [1] was 5230% (inactive).

With `O=C(NC1Cc2ccccc2C1)c1cc(-c2ccccc2)on1` the activity change, negative = decrease [1] was 146% (inactive).

In the case of `O=C(NCCCN1CCOCC1)c1cc(-c2ccccc2)on1`, the activity change, negative = decrease [1] is reported as 1480% (inactive).

For `c1ccc(-c2nnc(-c3ccccn3)nc2NCc2cccnc2)cc1`, the activity change, negative = decrease [1] was 3620% (inactive).

In the case of `C[C@@H](Nc1nc(-c2ccccn2)nnc1-c1ccccc1)c1ccccc1`, the activity change, negative = decrease [1] is reported as 4300% (inactive).

For `CC(C)(C)CCNc1nc(-c2ccccn2)nnc1-c1ccccc1`, the activity change, negative = decrease [1] was 7490% (inactive) and 6820% (inactive).

In the case of `c1ccc(-c2nnc(-c3ccccn3)nc2NCc2ccccn2)cc1`, the activity change, negative = decrease [1] is reported as 3330% (inactive).

With `O=C(NC1CCc2ccccc2C1)c1cc(-c2ccccc2)on1` (configuration not stated) the activity change, negative = decrease [1] was -9.29% (inactive).

For `Oc1ccc(CN2CCc3ccccc3C2)c2cccnc12`, the activity change, negative = decrease [1] was -77.2% (inactive) and 47.2% (inactive).

With `CN(C)CCNC(=O)c1cc(-c2ccccc2)on1` the activity change, negative = decrease [1] was 31.3% (inactive).

For `Cc1cccc(CNc2nc(-c3ccccn3)nnc2-c2ccccc2)c1`, the activity change, negative = decrease [1] was 6280% (inactive).

For `Cn1c(-c2ccccc2)cnc1Nc1nc(-c2ccccn2)nnc1-c1ccccc1`, the activity change, negative = decrease [1] was 210% (inactive).

For `Cc1ccc(CNC(=O)c2cc(-c3ccccc3)on2)cc1`, the activity change, negative = decrease [1] was 10.4% (inactive).

For `CCCCNC(=O)c1cc(-c2ccccc2)on1`, the activity change, negative = decrease [1] was 1050% (inactive).

For `Oc1ccc(CNC2CCc3ccccc32)c2cccnc12` (configuration not stated), the AC50 [2] was > 38 µM (inactive).

In the case of `c1ccc(CNc2nc(-c3ccccn3)nnc2-c2ccccc2)cc1`, the activity change, negative = decrease [1] is reported as 5410% (inactive).

With `c1ccc(-c2cccc(CNc3nc(-c4ccccn4)nnc3-c3ccccc3)c2)cc1` the activity change, negative = decrease [1] was 4810% (inactive).

For `O=C(NCCCn1ccnc1)c1cc(-c2ccccc2)on1`, the activity change, negative = decrease [1] was 1800% (inactive).

In the case of `O=C(NCc1ccccc1)c1cc(-c2ccccc2)on1`, the activity change, negative = decrease [1] is reported as 64% (inactive).

For `OCCCNc1nc(-c2ccccn2)nnc1-c1ccccc1`, the activity change, negative = decrease [1] was 3730% (inactive).

For `CC(C)(C)OC(=O)N1CCN(Cc2ccc(O)c3ncccc23)CC1`, the activity change, negative = decrease [1] was 28.3% (inactive).

In the case of `O=C(c1cc(-c2ccccc2)on1)N1CCC(N2CCOCC2)CC1`, the activity change, negative = decrease [1] is reported as -1.04% (inactive).

In the case of `c1ccc(-c2nnc(Nc3nc(-c4ccccn4)nnc3-c3ccccc3)s2)cc1`, the activity change, negative = decrease [1] is reported as 161% (inactive).

In the case of `COc1ccccc1N1CCN(Cc2ccc(O)c3ncccc23)CC1`, the activity change, negative = decrease [1] is reported as 52.8% (inactive).

In the case of `O=C(Nc1nnc(-c2ccccc2)s1)c1cc(-c2ccccc2)on1`, the activity change, negative = decrease [1] is reported as 6.48% (inactive).

With `N#CC1(c2ccccc2)CCN(Cc2ccc(O)c3ncccc23)CC1` the activity change, negative = decrease [1] was 208% (inactive).

In the case of `C[C@@H](Nc1nc(-c2ccccn2)nnc1-c1ccccc1)C1CCCCC1`, the activity change, negative = decrease [1] is reported as 4780% (inactive).

For `c1ccc(-c2ccc(CNc3nc(-c4ccccn4)nnc3-c3ccccc3)cc2)cc1`, the activity change, negative = decrease [1] was 3920% (inactive).

In the case of `O=C(NCC1CC1)c1cc(-c2ccccc2)on1`, the activity change, negative = decrease [1] is reported as 798% (inactive).

For `C[C@H](Nc1nc(-c2ccccn2)nnc1-c1ccccc1)C1CCCCC1`, the activity change, negative = decrease [1] was 5570% (inactive).

In the case of `CC(Nc1nc(-c2ccccn2)nnc1-c1ccccc1)c1ccccc1` (configuration not stated), the activity change, negative = decrease [1] is reported as 4380% (inactive).

For `COc1ccc(CNc2nc(-c3ccccn3)nnc2-c2ccccc2)cc1`, the activity change, negative = decrease [1] was 5130% (inactive).

With `Cn1c(NC(=O)c2cc(-c3ccccc3)on2)nc2ccccc21` the activity change, negative = decrease [1] was -2.21% (inactive).

In the case of `c1ccc(-c2cnc(Nc3nc(-c4ccccn4)nnc3-c3ccccc3)s2)cc1`, the activity change, negative = decrease [1] is reported as 44.9% (inactive).

For `c1ccc(-c2nnc(-c3ccccn3)nc2N2CCN(c3ccncc3)CC2)cc1`, the activity change, negative = decrease [1] was 4830% (inactive).

In the case of `Oc1ccc(CNC2Cc3ccccc3C2)c2cccnc12`, the activity change, negative = decrease [1] is reported as 314% (inactive).

For `Cn1c(-c2ccccc2)cnc1NC(=O)c1cc(-c2ccccc2)on1`, the activity change, negative = decrease [1] was 19% (inactive).

For `Cc1ccc(NC(=O)c2cc(-c3ccccc3)on2)cn1`, the activity change, negative = decrease [1] was 21.6% (inactive).

For `O=C(Nc1ccc2ccccc2n1)c1cc(-c2ccccc2)on1`, the activity change, negative = decrease [1] was 22.8% (inactive).

For `O=C(Nc1ncc2ccccc2n1)c1cc(-c2ccccc2)on1`, the activity change, negative = decrease [1] was 152% (inactive).

With `Cc1ccc(CNc2nc(-c3ccccn3)nnc2-c2ccccc2)cc1` the activity change, negative = decrease [1] was 6080% (inactive).

With `O=C(Nc1cnc2ccccc2c1)c1cc(-c2ccccc2)on1` the activity change, negative = decrease [1] was 17.3% (inactive).

For `c1ccc(-c2nnc(-c3ccccn3)nc2N2CCC(C3CCCCC3)C2)cc1` (configuration not stated), the activity change, negative = decrease [1] was 4900% (inactive).

`c1ccc(-c2nnc(-c3ccccn3)nc2Nc2nc3ccccc3s2)cc1` gave an AC50 [2] of 5.6 µM.

With `O=C(Nc1cn2ccccc2n1)c1cc(-c2ccccc2)on1` the activity change, negative = decrease [1] was 41.5% (inactive).

With `O=C(Nc1ncc(-c2ccccc2)o1)c1cc(-c2ccccc2)on1` the activity change, negative = decrease [1] was 18.1% (inactive).

For `Cc1ccccc1CNC(=O)c1cc(-c2ccccc2)on1`, the activity change, negative = decrease [1] was 25.4% (inactive).

With `COc1cccc(CNc2nc(-c3ccccn3)nnc2-c2ccccc2)c1` the activity change, negative = decrease [1] was 4540% (inactive).

For `c1ccc(-c2nnc(-c3ccccn3)nc2NCC2CC2)cc1`, the activity change, negative = decrease [1] was 5580% (inactive).

For `Cc1cccc(Nc2nc(-c3ccccn3)nnc2-c2ccccc2)n1`, the activity change, negative = decrease [1] was 4620% (inactive).

With `c1ccc(-c2nnc(-c3ccccn3)nc2NCCc2ccccn2)cc1` the activity change, negative = decrease [1] was 4700% (inactive).

In the case of `O=C(NCC1CCCCC1)c1cc(-c2ccccc2)on1`, the activity change, negative = decrease [1] is reported as 158% (inactive).

In the case of `O=C(Nc1nc2ccccc2s1)c1cc(-c2ccccc2)on1`, the activity change, negative = decrease [1] is reported as 12.6% (inactive).

In the case of `c1ccc(-c2nnc(-c3ccccn3)nc2NCCN2CCOCC2)cc1`, the activity change, negative = decrease [1] is reported as 3780% (inactive).

For `c1ccc(-c2nnc(-c3ccccn3)nc2N2CCC(c3ccccc3)C2)cc1` (configuration not stated), the activity change, negative = decrease [1] was 5380% (inactive).

In the case of `Oc1ccc(CN2CCC3CCCCC3C2)c2cccnc12` (configuration not stated), the activity change, negative = decrease [1] is reported as 916% (inactive).

For `OCC1CCN(Cc2ccc(O)c3ncccc23)CC1`, the activity change, negative = decrease [1] was 29.9% (inactive).

In the case of `O=C(NCCN1CCCCC1)c1cc(-c2ccccc2)on1`, the activity change, negative = decrease [1] is reported as 56.5% (inactive).

For `Clc1cccc(CNc2nc(-c3ccccn3)nnc2-c2ccccc2)c1`, the activity change, negative = decrease [1] was 4600% (inactive).

In the case of `CC(C)(C)CCNC(=O)c1cc(-c2ccccc2)on1`, the activity change, negative = decrease [1] is reported as 651% (inactive).

In the case of `CN1CCN(c2nc(-c3ccccn3)nnc2-c2ccccc2)CC1`, the activity change, negative = decrease [1] is reported as 1500% (inactive).

With `CC(C)(C)c1ccc(CNc2nc(-c3ccccn3)nnc2-c2ccccc2)cc1` the activity change, negative = decrease [1] was 3790% (inactive).

With `c1ccc(CCNc2nc(-c3ccccn3)nnc2-c2ccccc2)cc1` the activity change, negative = decrease [1] was 4750% (inactive).

In the case of `O=C(NCCN1CCOCC1)c1cc(-c2ccccc2)on1`, the activity change, negative = decrease [1] is reported as 1440% (inactive).

In the case of `c1ccc(-c2nnc(-c3ccccn3)nc2NCCCN2CCOCC2)cc1`, the activity change, negative = decrease [1] is reported as 5050% (inactive).

With `O=C(NCCCCO)c1cc(-c2ccccc2)on1` the activity change, negative = decrease [1] was 1710% (inactive).

With `c1ccc(-c2nnc(-c3ccccn3)nc2NCC2CCOCC2)cc1` the activity change, negative = decrease [1] was 3680% (inactive).

With `Cc1ccccc1CNc1nc(-c2ccccn2)nnc1-c1ccccc1` the activity change, negative = decrease [1] was 5380% (inactive).

For `CN1CCN(C(=O)c2cc(-c3ccccc3)on2)CC1`, the activity change, negative = decrease [1] was 13.1% (inactive).

For `O=C(c1cc(-c2ccccc2)on1)N1CCN(c2ccncc2)CC1`, the activity change, negative = decrease [1] was -13.1% (inactive).

With `Cc1cccc(CNC(=O)c2cc(-c3ccccc3)on2)c1` the activity change, negative = decrease [1] was -6.77% (inactive).

For `c1ccc(-c2nnc(-c3ccccn3)nc2N2CCC(N3CCOCC3)CC2)cc1`, the activity change, negative = decrease [1] was 4120% (inactive).

In the case of `Oc1ccc(CN2CCC(Cc3ccccc3)CC2)c2cccnc12`, the activity change, negative = decrease [1] is reported as 27.6% (inactive).

For `OCC1CCN(c2nc(-c3ccccn3)nnc2-c2ccccc2)CC1`, the activity change, negative = decrease [1] was 1330% (inactive).

In the case of `CC1CN(Cc2ccc(O)c3ncccc23)CC(C)O1` (configuration not stated), the activity change, negative = decrease [1] is reported as 4.72% (inactive).

In the case of `Cc1ccc(CNc2nc(-c3ccccn3)nnc2-c2ccccc2)cc1C`, the activity change, negative = decrease [1] is reported as 4550% (inactive).

With `CN(C)c1nc(-c2ccccn2)nnc1-c1ccccc1` the activity change, negative = decrease [1] was 3380% (inactive).

In the case of `c1ccc(-c2csc(Nc3nc(-c4ccccn4)nnc3-c3ccccc3)n2)cc1`, the activity change, negative = decrease [1] is reported as 315% (inactive).

For `O=C(Nc1nc(-c2ccccc2)cs1)c1cc(-c2ccccc2)on1`, the activity change, negative = decrease [1] was -11.2% (inactive).

For `Cc1ccc(Nc2nc(-c3ccccn3)nnc2-c2ccccc2)cn1`, the activity change, negative = decrease [1] was 2240% (inactive).

For `O=C(c1cc(-c2ccccc2)on1)N1CCC(N2CCCC2)CC1`, the activity change, negative = decrease [1] was 6.15% (inactive).

With `O=C(c1cc(-c2ccccc2)on1)N1CCC(CO)CC1` the activity change, negative = decrease [1] was 14.3% (inactive).

With `O=C(NCCCO)c1cc(-c2ccccc2)on1` the activity change, negative = decrease [1] was 811% (inactive).
